Entries after “also recorded” stand apart in the source; their conditions may differ. Read-outs that look alike come from different tables or passages of the source.
Legend:
[1] = cited from earlier work; for elimination half-life: background statement for the sampling period, no reference given
[2] = format: in vivo, human; conditions: for Tmax: median (minimum through maximum); for Cmax: n = 22, mean ± SD; for t1/2: mean ± SD
CYP3A [3] = conditions: oral contraceptives that are substrates of CYP3A; cited from earlier work
CYP3A [4] = conditions: cited from earlier work
JAK1 = conditions: less potent against JAK2, JAK3, and tyrosine kinase; cited from earlier work
[5] = test system: CYP enzymes (CYP1A2, CYP2B6, CYP2C8, CYP2C9, CYP2C19, CYP2D6, and CYP3A4); conditions: at clinically relevant concentrations, cited from earlier work
[6] = cited from earlier work
[7] = cited from earlier work; remark: listed apart in the source
CYP2B6 mRNA = conditions: in vitro, at concentrations higher than clinically relevant; cited from earlier work
CYP2B6 = assay: In vivo effect of upadacitinib on CYP2B6; design: species or system human
[8] = test system: CYP1A2, CYP2C9, CYP2C19, or CYP2D6; conditions: chronic dosing of upadacitinib 30 mg once daily, healthy volunteers; cited from earlier work
[9] = Safety monitoring in the phase 1 study; format: in vivo, human; conditions: healthy subjects
Outline: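 Healthy adults aged 18-55 took part in a single-centre, open-label, two-period, single-sequence study with 24-day on-site confinement. Period 1 gave a single oral 150 mg extended-release CYP2B6 probe substrate dose after at least a 10-hour fast. Period 2 repeated that dose on day 12 of 16 days of oral test compound. Throughout, safety checks covered adverse events, physical exams, vital signs, ECG, haematology, chemistry and urinalysis.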

[10] = Study period 2, day 12: upadacitinib 30 mg once daily + bupropion 150 mg
[11] = Period 1, day 1: bupropion 150-mg single dose
[12] = Period 2, day 12: upadacitinib 30 mg once daily + bupropion 150-mg single dose
[13] = Study period 1, day 1: bupropion 150 mg alone
[14] = with upadacitinib relative to bupropion alone
[15] = with upadacitinib 30 mg once daily
[16] = with multiple doses of rifampin (broad CYP inducer)
[17] = with the strong CYP3A inhibitor ketoconazole

CC(NC(C)(C)C)C(=O)c1cccc(Cl)c1 (stereo not shown) [Bupropion, bupropion]
elimination half-life [1]: approximately 20 hours
Tmax [2, 10]: 5.0 (3.0‐8.0) h
AUC(0-inf) ([2]; human, plasma, oral, 150 mg): 859 ng·h/mL
AUC(0-t) ([2]; human, plasma, oral, 150 mg): 869 ± 271 ng·h/mL
Cmax ([2]; human, plasma, oral, 150 mg, Cmax, Study period 1, day 1: bupropion 150 mg alone, plasma): 83.5 ± 26.2 ng/mL

C[C@H]1NC(C)(C)CO[C@]1(O)c1cccc(Cl)c1 [Hydroxybupropion, hydroxybupropion]
elimination half-life [1]: approximately 20 hours
range of variability in hydroxybupropion exposures ([1]; inter- and intrasubject variability): 20% to 50%
Hydroxybupropion-to-bupropion metabolic ratio, AUCinf, central value, reference [2, 11]: 16.9
Hydroxybupropion-to-bupropion metabolic ratio, AUCt, central value, reference [2, 11]: 16.5
Hydroxybupropion-to-bupropion metabolic ratio, Cmax, central value, reference [2, 11]: 3.83
Hydroxybupropion-to-bupropion metabolic ratio, AUCinf, central value, test [2, 12]: 13.2
Hydroxybupropion-to-bupropion metabolic ratio, AUCt, central value, test [2, 12]: 13.1
Hydroxybupropion-to-bupropion metabolic ratio, Cmax, central value, test [2, 12]: 3.45
t1/2 [2, 13]: 25.1 ± 6.8 h
Tmax [2, 13]: 10.0 (5.0‐24.0) h
Cmax ([2]; Study period 1, day 1: bupropion 150 mg alone, plasma): 336 ± 150 ng/mL
t1/2 [2, 10]: 23.9 ± 5.6 h
Tmax [2, 10]: 10.0 (6.0‐24.0) h
Cmax ([2]; Study period 2, day 12: upadacitinib 30 mg once daily + bupropion 150 mg, plasma): 264 ± 121 ng/mL
AUCt ratio of central values, point estimate ([2]; with upadacitinib 30 mg once daily relative to bupropion alone): 0.726
exposures (AUCinf) lower when administered with upadacitinib ([2]; with upadacitinib 30 mg once daily versus bupropion alone): 28%
Hydroxybupropion-to-bupropion metabolic ratio, AUCinf, ratio of central values, point estimate [2, 14]: 0.780
Hydroxybupropion-to-bupropion metabolic ratio, AUCt, ratio of central values, point estimate [2, 14]: 0.790
Hydroxybupropion-to-bupropion metabolic ratio, Cmax, ratio of central values, point estimate [2, 14]: 0.902

C#C[C@]1(O)CC[C@H]2[C@@H]3CCc4cc(O)ccc4[C@H]3CC[C@@]21C [ethinylestradiol]
impact of upadacitinib on exposure (CYP3A [3]): no impact

C#C[C@]1(O)CC[C@H]2[C@@H]3CCC4=CC(=O)CC[C@@H]4[C@H]3CC[C@@]21CC [levonorgestrel]
impact of upadacitinib on exposure (CYP3A [3]): no impact

Cc1ncc2n1-c1ccc(Cl)cc1C(c1ccccc1F)=NC2 [midazolam]
decrease in exposures of midazolam (CYP3A [4]; chronic dosing of upadacitinib 30 mg once daily, healthy volunteers): 26%
decrease in midazolam AUC (CYP3A [4]; [15]): 26%
decrease in midazolam Cmax (CYP3A [4]; [15]): 26%

CC[C@@H]1CN(C(=O)NCC(F)(F)F)C[C@@H]1c1cnc2cnc3[nH]ccc3n12 [upadacitinib]
JAK1 inhibition (JAK1): potently inhibits
inhibition or induction of the activity of CYP enzymes [5]: did not inhibit or induce
inhibitor or inducer of drug-metabolizing enzymes, including CYP2B6 ([5]; in vitro): not an inhibitor or inducer
dose eliminated unchanged in urine [6]: approximately 20%
decrease in upadacitinib AUC [7, 16]: ~60%
decrease in upadacitinib Cmax [7, 16]: approximately 50%
increase in upadacitinib AUC [7, 17]: 75%
increase in upadacitinib Cmax [7, 17]: 70%
CYP2B6 mRNA expression (CYP2B6 mRNA): increase in CYP2B6 mRNA expression
effect on bupropion exposures (Cmax or AUC) (CYP2B6; bupropion on day 12 of 16-day upadacitinib 30 mg once daily regimen): no relevant effect
effect on pharmacokinetics of substrates metabolized by CYP2B6 (CYP2B6; upadacitinib 30 mg once daily, multiple doses): no relevant effect; also recorded: lack of relevant effect
effects on CYP1A2, CYP2C9, CYP2C19, or CYP2D6 activity [8]: no relevant effects
discontinuation because of adverse events ([9]; n = 22): no subject discontinued because of AEs
severity of the majority of treatment-emergent adverse events ([9]; n = 22, upadacitinib 30 mg once daily and bupropion 150 mg): mild in severity

From paper PMC7984436 (Clinical Pharmacology in Drug Development, 2020)
